Results as given in ChEMBL document CHEMBL1128450, “Mononucleoside phosphotriester derivatives with S-acyl-2-thioethyl bioreversible phosphate-protecting groups: intracellular delivery of 3'-azido-2',3'-dideoxythymidine 5'-monophosphate” (J Med Chem, 1995).
Several values for one entry are separate records, joined by “and”; a condition that tells them apart may be missing. Equal entries are not always repeated.

Columns and labels:
[1] = Selectivity Index measured as the ratio of CC50(CEM-SS) to EC50(CEM-SS).; assay type: functional
MT4 [2] = test: Antiviral activity in MT-4 cell line infected with HIV-1 and Concentration required to inhibit the replication of HIV-1 by 50% was determined; assay type: functional, cell-based; conditions: Homo sapiens
How it was run: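 HIV-1 IIIB at 50 TCID50 adsorbed to MT-4 cells for 30 min, followed by two washes and 5 days of culture with graded compound concentrations. Protection from virus-induced cytopathogenicity was read by MTT reduction to formazan. EC50 was taken from a median effect plot, averaging at least three separate experiments.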

CEM/TK- (Homo sapiens) [3] = test: Antiviral activity in CEM/TK cell line infected with HIV-1 and cytotoxic concentration required to reduce the viability of uninfected cells by 50%
MT4 [4] = test: Antiviral activity in MT-4 cell line infected with HIV-1 and cytotoxic concentration required to reduce the viability of uninfected cells by 50%; assay type: functional; conditions: Homo sapiens
How it was run: (§1)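 Uninfected cells were exposed to compound for 5 days, and viability was read by colorimetric MTT test. Values average at least three separate experiments.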

[5] = Selectivity Index measured as the ratio of CC50(CEM/TK) to EC50(CEM/TK).; assay type: functional
CEM-SS [6] = test: Antiviral activity in CEM-SS cell line infected with HIV-1 and Concentration required to inhibit the replication of HIV-1 by 50% was determined; assay type: functional, cell-based; conditions: Homo sapiens
How it was run: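 Cells infected with HIV-LAI at 100 TCID50 for 30 min, washed twice, then cultured with a range of compound concentrations for 5 days (6 days for CEM/TK⁻). Virus production was read as reverse transcriptase activity in the culture supernatant. EC50 was taken from a median effect plot of the dose–effect data, averaging at least three separate experiments.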

CEM-SS [7] = test: Antiviral activity in CEM-SS cell line infected with HIV-1 and cytotoxic concentration required to reduce the viability of uninfected cells by 50%; assay type: functional; conditions: Homo sapiens; how it was run: as §1
CEM/TK- (Homo sapiens) [8] = test: Antiviral activity in CEM/TK cell line infected with HIV-1 and Concentration required to inhibit the replication of HIV-1 by 50% was determined
[9] = Half life evaluated in Total Cell Extract(TCE) for determination 1.; assay type: ADME
How it was run: (§2)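 Compounds at 5 × 10⁻⁵ M initial were incubated at 37 °C in total cell extract from CEM-SS cells. Crude aliquots were analysed by on-line precolumn-cleaning HPLC, with and without ion-pairing reagent, on a C18 column using an ammonium acetate/acetonitrile gradient, with areas read at 266 nm. Half-lives came from pseudo-first-order rate constants fitted to kinetic models by exponential regression.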

[10] = Half life evaluated in Total Cell Extract(TCE) for determination 3.; assay type: ADME; how it was run: as §2
[11] = Half life evaluated in Total Cell Extract(TCE) for determination 2.; assay type: ADME; how it was run: as §2
[12] = Half life evaluated in Total Cell Extract(TCE).; assay type: ADME; conditions: for half-life: total cell extract (TCE); how it was run: as §2
[13] = Half life evaluated in Culture Medium(CM); assay type: ADME; conditions: for half-life: culture medium (CM)
How it was run: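 Compounds at 5 × 10⁻⁵ M initial were incubated at 37 °C in RPMI 1640 with 10% heat-inactivated fetal calf serum. Crude aliquots were analysed by on-line ISRP precolumn-cleaning HPLC, with and without tetrabutylammonium ion-pairing, on a C18 column using an ammonium acetate pH 6.0/acetonitrile gradient. Species were quantified from peak areas at 266 nm. Half-lives were derived from pseudo-first-order rate constants fitted by mono- or polyexponential regression.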

EC50 (CEM-SS [6]) [nM]	EC50 (CEM/TK- (Homo sapiens) [8]) [nM]	half-life [9] [h]	half-life [10] [h]	half-life [11] [h]	half-life [12] [h]	half-life [13] [h]	Structure (SMILES)	Selectivity index [1]	EC50 (MT4 [2]) [nM]	CC50 (CEM/TK- (Homo sapiens) [3]) [nM]	CC50 (MT4 [4]) [nM]	Selectivity index [5]	CC50 (CEM-SS [7]) [nM]	T1/2 [12] [h]	T1/2 [13]
23	550						Cc1cn(C2CC(N=[N+]=[N-])C(COP(=O)(OCCSSCCO)OCCSSCCO)O2)c(=O)[nH]c1=O (centres undefined)	> 4300	54	> 100000	> 100000	> 180	> 100000		
		2.3	10.5	9			Cc1cn(C2CC(N=[N+]=[N-])C(COP(=O)(O)OCCS)O2)c(=O)[nH]c1=O (centres undefined)								
6	> 100000						Cc1cn([C@H]2C[C@H](N=[N+]=[N-])[C@@H](CO)O2)c(=O)[nH]c1=O [ZIDOVUDINE]	> 17300	17	> 100000	75000		> 100000		
46	520				0.75	9	Cc1cn(C2CC(N=[N+]=[N-])C(COP(=O)(OCCSC(=O)C(C)C)OCCSC(=O)C(C)C)O2)c(=O)[nH]c1=O (centres undefined)	> 200	48	> 10000	> 10000	> 17	> 10000		
					7.1	12.3	Cc1cn(C2CC(N=[N+]=[N-])C(COP(=O)(O)OCCSC(=O)C(C)C)O2)c(=O)[nH]c1=O (centres undefined)								
77	255						Cc1cn(C2CC(N=[N+]=[N-])C(COP(=O)(OCOC(=O)C(C)(C)C)OCOC(=O)C(C)(C)C)O2)c(=O)[nH]c1=O (centres undefined)	860	52	65500	59000	250	67000		
125	320						Cc1cn(C2CC(N=[N+]=[N-])C(COP(=O)(OCCSC(=O)c3ccccc3)OCCSC(=O)c3ccccc3)O2)c(=O)[nH]c1=O (centres undefined)	> 8	76	> 1000	> 1000	> 4	> 1000		
					7.2	21.3	Cc1cn(C2CC(N=[N+]=[N-])C(COP(=O)(O)OCCSC(=O)C(C)(C)C)O2)c(=O)[nH]c1=O (centres undefined)								
15	450				1.05	103	Cc1cn(C2CC(N=[N+]=[N-])C(COP(=O)(OCCSC(=O)C(C)(C)C)OCCSC(=O)C(C)(C)C)O2)c(=O)[nH]c1=O (centres undefined)	> 670	810	> 10000	> 10000	> 22	> 10000		
					< 0.0833	8.9	CC(=O)SCCOP(=O)(O)OCC1OC(n2cc(C)c(=O)[nH]c2=O)CC1N=[N+]=[N-] (centres undefined)								
22	49				< 0.0833	9	CC(=O)SCCOP(=O)(OCCSC(C)=O)OCC1OC(n2cc(C)c(=O)[nH]c2=O)CC1N=[N+]=[N-] (centres undefined)	4300	50	> 100000	67000	> 2050	93000		

Structure (SMILES)	EC50 (CEM-SS [6]) [nM]	EC50 (CEM/TK- (Homo sapiens) [8]) [nM]	half-life [9] [h]	half-life [10] [h]	half-life [11] [h]	half-life [12] [h]	half-life [13] [h]	Selectivity index [1]	EC50 (MT4 [2]) [nM]	CC50 (CEM/TK- (Homo sapiens) [3]) [nM]	CC50 (MT4 [4]) [nM]	Selectivity index [5]	CC50 (CEM-SS [7]) [nM]	T1/2 [12] [h]	T1/2 [13]
Cc1cn([C@H]2C[C@H](N=[N+]=[N-])[C@@H](COP(=O)(O)O)O2)c(=O)[nH]c1=O [AZIDOTHYMIDINE MONOPHOSPHATE]						4	50							4	72 h and 67 h
